From ChEMBL document CHEMBL5584288, “Synthesis, biological evaluation and metadynamics simulations of novel N-methyl β-sheet breaker peptides as inhibitors of Alzheimer's β-amyloid fibrillogenesis” (RSC Med Chem, 2024)
Activity calls are given as the source filed them. No cut-off for these calls is given here. Square brackets hold non-standard residues; d marks the D form. Peptide text beside a SMILES is read from it. Sar = CNCC(=O)O

Columns and labels:
[1] = molecular target: Amyloid-beta precursor protein (Homo sapiens) (UniProt P05067); assay: Inhibition of amyloid beta (1 to 42) (unknown origin) aggregation assessed as reduction in amyloid beta fibril formation at 200 uM incubated for 12 hrs by ThT-based fluorescence analysis
Chain of Amyloid-beta precursor protein (Homo sapiens) (P05067 whole entry): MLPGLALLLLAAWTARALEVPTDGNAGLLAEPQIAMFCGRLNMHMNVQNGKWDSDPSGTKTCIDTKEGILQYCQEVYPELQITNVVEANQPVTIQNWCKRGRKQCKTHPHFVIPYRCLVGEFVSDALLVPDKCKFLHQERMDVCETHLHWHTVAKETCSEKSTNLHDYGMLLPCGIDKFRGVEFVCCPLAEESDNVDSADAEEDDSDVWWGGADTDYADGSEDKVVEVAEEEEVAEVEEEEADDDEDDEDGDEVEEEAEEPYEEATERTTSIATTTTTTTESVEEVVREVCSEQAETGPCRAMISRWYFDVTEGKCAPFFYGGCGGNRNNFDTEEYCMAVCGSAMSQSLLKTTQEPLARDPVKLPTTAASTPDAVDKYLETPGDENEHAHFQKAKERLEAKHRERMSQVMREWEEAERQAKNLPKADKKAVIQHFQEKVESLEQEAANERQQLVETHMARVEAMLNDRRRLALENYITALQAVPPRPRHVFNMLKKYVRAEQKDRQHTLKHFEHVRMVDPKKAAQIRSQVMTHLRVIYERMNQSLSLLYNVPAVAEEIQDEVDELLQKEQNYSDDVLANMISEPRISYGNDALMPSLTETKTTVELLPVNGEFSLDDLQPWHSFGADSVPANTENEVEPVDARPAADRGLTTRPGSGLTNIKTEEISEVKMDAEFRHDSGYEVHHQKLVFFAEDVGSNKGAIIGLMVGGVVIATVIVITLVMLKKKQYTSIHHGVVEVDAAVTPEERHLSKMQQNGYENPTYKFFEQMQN
Method in brief: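 Aβ1–42 (20 μM) incubated alone or with peptide (200 μM, tenfold molar excess) plus ThT (10 μM) in 20 mM Tris-HCl pH 7.4 at 20 °C. Real-time fluorescence (excitation 450 nm, emission 482 nm) recorded every 30 min for ~12 h. Intensity plotted against time. Three independent experiments.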

[2] = system: SH-SY5Y; assay: Cytotoxicity against human SH-SY5Y cells assessed as reduction in cell viability at 10 to 100 uM after 48 hrs by MTT assay; format: toxicity, cell-based; conditions: dose 10-100 µM
Method in brief: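 Human SH-SY5Y neuroblastoma cells in DMEM with 10% FBS, penicillin/streptomycin, 37 °C, 5% CO2. Seeded at 1.5 × 10^4 per well, treated after 24 h, exposed 48 h. MTT 0.50 mg mL⁻¹ for 4 h at 37 °C, formazan dissolved in DMSO, absorbance 570 nm. Viability expressed as % mitochondrial redox activity of untreated control.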

[3] = system: SH-SY5Y; assay: Cytoprotective activity against amyloid beta (25 to 35 residues)-induced toxicity in human SH-SY5Y cells assessed as increase in cell viability incubated for 24 hrs by MTT assay; format: functional, cell-based; conditions: dose 10-100 µM
Method in brief: (§1)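 SH-SY5Y cells seeded at 2.0 × 10^4 per well, after 24 h exposed to Aβ25–35 (100.0 μM; DMSO stock 12.5 mM) for 48 h, washed twice with PBS, then given test peptides for a further 24 h. MTT read-out as in cytotoxicity assay. Viability relative to untreated control cells. Mean ± SD of six measurements from three independent experiments.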

[4] = system: SH-SY5Y; assay: Cytoprotective activity against amyloid beta (25 to 35 residues)-induced toxicity in human SH-SY5Y cells assessed as increase in cell viability at 100 uM incubated for 24 hrs by MTT assay relative to control; format: functional; method in brief: as §1
[5] = Drug uptake in human SH-SY5Y cells at 100 uM by UHPLC-HR MS analysis; format: ADME, cell-based
Method in brief: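 SH-SY5Y cells seeded at 2.0 × 10^6 per 100 mm dish, treated after 24 h with peptides (100 μM) in FBS-free medium. Cell pellets quenched and extracted, sonicated 5 min, centrifuged 3500 rpm at 0 °C for 10 min. Supernatant lyophilized, reconstituted in acetonitrile and analysed by UHPLC-HR TOF-MS/MS, with extracted ion chromatograms of protonated molecular ions.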

[6] = system: SH-SY5Y; assay: Cytoprotective activity against amyloid beta (25 to 35 residues)-induced toxicity in human SH-SY5Y cells assessed as increase in cell viability at 10 uM incubated for 24 hrs by MTT assay relative to control; format: functional; method in brief: as §1

| Molecule | inhibition [1] | Activity [2] | Activity [3] | Activity [4] [%] | Drug uptake [5] | Activity [6] [%] |
| --- | --- | --- | --- | --- | --- | --- |
| Ac-LPFFD-NH2 | Active | Non-Toxic | Dose-Dependent Effect | 110.8 | – | – |
| CC(=O)N[C@@H](CCCCN)C(=O)N(C)CC(=O)N[C@H](C(=O)N[C@@H](Cc1ccccc1)C(=O)N(C)CC(=O)N[C@@H](CCC(=O)O)C(N)=O)C(C)C (Ac-K[Sar]VF[Sar]E-NH2) | Active | Non-Toxic | Dose-Dependent Effect | – | Active | ~30 |
| CC(=O)N[C@@H](CCCCN)C(=O)N(C)CC(=O)N[C@H](C(=O)N[C@@H](Cc1ccccc1)C(=O)N[C@@H](Cc1ccccc1)C(=O)N(C)CC(=O)N[C@@H](CCC(=O)O)C(N)=O)C(C)C (Ac-K[Sar]VFF[Sar]E-NH2) | Active | Non-Toxic | Dose-Dependent Effect | 142.1 | Active | – |
| CC(=O)N[C@@H](Cc1ccccc1)C(=O)N[C@@H](CCCCN)C(=O)N[C@@H](CCC(=O)O)C(=O)N(C)CC(=O)N(C)CC(=O)N[C@H](C(N)=O)C(C)C (Ac-FKE[Sar][Sar]V-NH2) | Active | – | – | – | – | – |
| CC[C@H](C)[C@H](NC(C)=O)C(=O)N[C@H](C(=O)N(C)CC(=O)N[C@@H](CC(C)C)C(=O)N[C@@H](CCSC)C(=O)N[C@H](C(=O)NCC(=O)N(C)CC(=O)N[C@H](C(N)=O)C(C)C)C(C)C)[C@@H](C)CC | Active | – | – | – | – | – |
